Bioassay records: PubChem BioAssay, Sanford-Burnham Center for Chemical Genomics
SENP6 inh: blocks the human protease SENP6. AID 2599. 1.8% of 330,000 active. Q9GZR1. Recombinant SENP6 catalytic domain, aminoluciferin luminescence. inhibition, % at 10 µM;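 active = inhibition above about 50% at the single tested dose, limit read from the data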
SENP8 block-1: SENP8 (human) protease inhibition | AID 602440 | Q96LD8 | 0.64% of 360,000 active | inhibition, % at 20 µM | recombinant SENP8, Nedd8 substrate fluorescence; in the data active = inhibition mostly above about 40%, no sharp cut-off; inactive = mostly below about 27%
Target sequence (Q96LD8 whole entry, looked up): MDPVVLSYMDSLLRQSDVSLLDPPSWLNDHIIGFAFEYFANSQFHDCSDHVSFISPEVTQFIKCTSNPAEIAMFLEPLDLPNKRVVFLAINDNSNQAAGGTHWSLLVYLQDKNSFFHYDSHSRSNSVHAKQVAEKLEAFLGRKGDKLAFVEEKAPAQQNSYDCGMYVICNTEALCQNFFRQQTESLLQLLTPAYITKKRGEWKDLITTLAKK
SENP7 inh: inhibitors of human SENP7 protease; Q9BQF6; recombinant SENP7, Z-RLRGG-aminoluciferin luminescence, 40 min; inhibition, % at 5 µM; 1.5% of 330,000 active; AID 434973;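 active = inhibition above about 50% at the single test dose, limit read from the data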
Target sequence (Q9BQF6 706-1050 limits assumed): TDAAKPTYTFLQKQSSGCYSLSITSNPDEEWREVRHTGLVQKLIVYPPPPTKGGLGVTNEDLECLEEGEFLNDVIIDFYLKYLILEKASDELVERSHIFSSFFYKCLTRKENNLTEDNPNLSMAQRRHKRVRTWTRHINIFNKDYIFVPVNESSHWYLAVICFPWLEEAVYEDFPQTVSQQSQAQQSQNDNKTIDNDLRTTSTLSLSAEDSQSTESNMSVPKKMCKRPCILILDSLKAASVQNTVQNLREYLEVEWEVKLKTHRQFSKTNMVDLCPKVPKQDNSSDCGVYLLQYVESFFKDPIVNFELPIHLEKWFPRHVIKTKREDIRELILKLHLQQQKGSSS
SENP8 block-2: SENP8 protease inhibition | Q96LD8 | purified SENP8, Z-RLRGG-aminoluciferin cleavage, luminescence | inhibition, % at 10 µM | 1.2% of 330,000 active | AID 2540; in the data active = inhibition above about 50%
Apaf-1 inh: blocks human Apaf-1 apoptosome activity; O14727; reconstituted apoptosome caspase-3 activity, DEVD-Rh110 fluorescence; inhibition, % at 20 µM; 0.71% of 330,000 active; active = inhibition of at least 40% at 20 µM
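detection = Rh110 fluorescence intensity | test system = biochemical Apaf-1 apoptosome reconstitution | also added = cytochrome c and DEVD-Rh110 substrate | schedule = 30 min plus 50 min, RT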
SENP1 inh: SENP1 (human) catalytic domain inhibition | inhibition, % at 10 µM | Q9P0U3 | AID 624204 | recombinant SENP1 catalytic domain, CyPet-SUMO1-YPet FRET cleavage | 0.21% of 360,000 active;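 active = inhibition at least 30% at 10 µM, raw YFP signal under a set limit, fluorescence ratio 0.5 to 1.5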
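Test system: human SENP1 catalytic domain; medium: Tris pH 8 buffer plus EDTA, NaCl, BME, BSA, NP40, catalase; incubation: 50 min reaction at room temperature; technique: FRET, CFP and YFP emission; controls: no-enzyme low control and enzyme-plus-DMSO high control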
Each line names hits and unclear results; the compound was inactive in the other large screens. An excerpt weighted towards active compounds, which were near 2.9% of everything screened.

CCOC(=O)C1(C)C(C(=O)OC)=C(c2ccc(OC)cc2)c2ccccc2N1C(=O)OC (centres undefined)	none (no result: SENP6 inh, SENP8 block-2)
Nc1ccc(O)c2ccccc12	Apaf-1 inh 68 (no result: SENP8 block-1, SENP1 inh)
c1ccc(-c2ccc(-c3ccccn3)nn2)nc1	SENP6 inh 83.3, SENP7 inh 89.1, SENP8 block-2 70.5 (no result: SENP8 block-1, SENP1 inh)
COC(=O)c1ccc(C2Nc3cccc4cccc(c34)N2)cc1	SENP8 block-1 54
Cc1cccc(CNc2ncnc3ccc(-c4ccc5c(c4)OCCO5)cc23)c1	Apaf-1 inh 42.3
O=C(N/N=C/c1ccc(N2CCOCC2)cc1)c1ccccn1	SENP6 inh 55.8, SENP7 inh 54.6
COC1C=CC=C(C)C(=O)NC2=CC(=O)C(N)=C(CC(C)CC(OC)C(O)C(C)C=C(C)C1OC(N)=O)C2=O (centres undefined)	SENP8 block-1 57 (no result: SENP6 inh, SENP7 inh, SENP8 block-2, Apaf-1 inh)
Cc1ccc(N2Cc3ccccc3C2=S)cc1	SENP6 inh 54, SENP7 inh 59
Cc1ccc(/C=N/NC(=O)c2n[nH]c3c2CCCC3)cc1	none
CCc1ccc2c(c1)C(=O)c1ccccc1C2=O	SENP6 inh 78, SENP7 inh 83, SENP8 block-2 79
CCNC(=O)C1CCCN(Cc2cc(-c3ccccc3)on2)CC1 (centres undefined)	none (no result: SENP6 inh, SENP7 inh, SENP8 block-2, Apaf-1 inh)
COc1ccc(CCn2nnnc2C(C(C)C)N2CCN(c3ncccn3)CC2)cc1OC (centres undefined)	none
COc1ccccc1N=NC1C(=O)N(C(N)=S)N=C1C (centres undefined)	none
CCSc1ccc(-c2ccc(C)cc2)nn1	none (no result: SENP6 inh, SENP7 inh, SENP8 block-2, Apaf-1 inh)
COc1cccc(NC(=O)C(C)N2C(=O)c3ccccc3C2=O)c1 (centres undefined)	none
O=C1C(NS(=O)(=O)c2cccs2)=C(N2CCOCC2)C(=O)c2ccccc21	SENP8 block-1 41.5
Cc1ccc(S(=O)(=O)N2CCC(C(=O)OC(C)C(=O)N(C)c3ccccc3)CC2)cc1C (centres undefined)	none
CCN1C(=O)C(=Cc2cccc(OC)c2Oc2ccc([N+](=O)[O-])cc2[N+](=O)[O-])SC1=S	SENP6 inh 81, SENP7 inh 54, SENP8 block-2 95
CCCCN(C(=O)/C=C/c1ccc(OC)cc1)C1CCS(=O)(=O)C1 (centres undefined)	none
O=C1Nc2ccccc2Nc2ncccc21	none
COc1cccc2c1C(=O)c1c(O)c3c(c(O)c1C2=O)C[C@@](O)(C(=O)CO)C[C@@H]3OC1CC(N)C(O)C(C)O1 (some centres undefined)	SENP8 block-1 94 (no result: SENP6 inh, SENP7 inh, SENP8 block-2, Apaf-1 inh)
CCOC(=O)N1CCN(C2=C(NS(=O)(=O)c3ccc(Br)cc3)C(=O)c3ccccc3C2=O)CC1	SENP8 block-1 53.9 (no result: SENP6 inh, SENP7 inh, SENP8 block-2, Apaf-1 inh)
O=C(O)c1cc(O)c2c(c1)[C@@H]([C@H]1c3cc(C(=O)O)cc(O)c3C(=O)c3c(O[C@@H]4O[C@H](CO)[C@@H](O)[C@H](O)[C@H]4O)cccc31)c1cccc(OC3O[C@H](CO)[C@@H](O)[C@H](O)[C@H]3O)c1C2=O (some centres undefined)	Apaf-1 inh 95
Nc1nnc(-c2cccnc2)s1	none
Oc1ccc(C[C@@H]2CNCCN2CCc2cc(C(F)(F)F)cc(C(F)(F)F)c2)cc1	none
O=C(Cc1ccccc1F)Nc1cccc(S(=O)(=O)N2CCCCC2)c1	none (no result: SENP6 inh, SENP7 inh, SENP8 block-2, Apaf-1 inh)
Cc1ccc(-n2c(N)c(C(=O)Nc3c(C)n(C)n(-c4ccccc4)c3=O)c3nc4ccccc4nc32)cc1C	Apaf-1 inh 42.4 (no result: SENP8 block-1, SENP1 inh)
C[C@]12CCC[C@H](O1)c1c(cc3c(c1O)C(=O)c1c(O)cc(O)cc1C3=O)O2	SENP8 block-1 57.7, SENP1 inh 31.1
CCn1cc(-c2ccnc3cc(C(=O)O)nn23)c(C)n1	SENP8 block-2 95
Cc1nn2cc(-c3cccc(Cl)c3)cnc2c1Cl	SENP7 inh 71
O=C(NC(Cc1ccccc1)C(=O)O)/C(=C/c1cccc([N+](=O)[O-])c1)NC(=O)c1ccco1 (centres undefined)	none
O=C(N=Nc1c(O)[nH]c2ccccc12)c1ccc(CN2CCOCC2)cc1	none
COc1cc2c3nnc(-c4ccc(F)cc4)c-3cn(Cc3cccc(F)c3)c2cc1OC	none
COc1ccc2c(c1OC)C(=O)O[C@@H]2[C@H]1c2c(cc3c(c2OC)OCO3)CCN1C	SENP8 block-1 44
CCCS(=O)(=O)NC(=O)C1(C)CCCN(C(=O)c2ccc3ccccc3c2)C1 (centres undefined)	none (no result: SENP6 inh, SENP7 inh, SENP8 block-2, Apaf-1 inh)
COc1ccc(/C(N)=N/OC(=O)c2ccc3ccccc3c2)cc1OC	none (no result: SENP6 inh, SENP7 inh, SENP8 block-2, Apaf-1 inh)
COc1ccc(N/N=C(\C=N\O)C(=O)c2ccc(OC)cc2)cc1	SENP8 block-1 44.2
O=C(/C=C/c1ccccc1)NCCSc1ccc(Cl)cc1	SENP8 block-1 40.2
COc1ccc(-c2nc(CCl)cs2)cc1	none
CN1C(=O)/C(=C/c2cccc([N+](=O)[O-])c2)C(=O)N1c1ccccc1	SENP8 block-1 45
COC(=O)C1=C(C(=O)OC)SC(=C2C(=S)C(C)(C)N(C(=O)C3CC3)c3ccccc32)S1	SENP8 block-1 42
Nc1nc2c(s1)CCc1c-2cnn1-c1ccccc1	SENP6 inh 62, Apaf-1 inh 93
O=C(Nc1ccc(F)cc1)c1ccccc1	none
Cc1ccc(-c2nc(-c3ccccn3)no2)cc1Cl	SENP6 inh 95.1, SENP7 inh 99.2, SENP8 block-2 96.4
Cc1[nH]c2c(C)cccc2c1CCNC(=O)c1ccc2c(c1[N+](=O)[O-])C(=O)c1ccccc1C2=O	SENP8 block-1 43
CCN=c1scc(-c2ccccc2)n1/N=C/c1ccccn1	SENP6 inh 63, SENP7 inh 52
Oc1ccc(C2Nc3cccc4cccc(c34)N2)c(O)c1	SENP8 block-1 45
Cc1ccccc1C(=O)N1CCC(C(=O)N(C)CCOc2ccccc2)CC1	none
C/C(=N\Nc1ccc(C#N)cc1[N+](=O)[O-])c1ccc(O)cc1	SENP8 block-1 44.4
N=C1CCC(=N)c2c1c(O)c1ccccc1c2O	SENP6 inh 63, SENP8 block-1 89, Apaf-1 inh 77
CC(=O)N1CCN(c2ccc(NCc3ccco3)cc2)CC1	none
Cc1cc(N=Nc2ccccc2C(=O)O)c(C)c(C)c1O	SENP1 inh 33.3
COc1cc2c(C#N)c(N3CCOCC3)nc(N)c2c(N)n1	none
O=C(O)c1cc(N2N=C(C(F)(F)F)/C(=C/C=C/c3ccco3)C2=O)ccc1Cl	SENP1 inh 33 (no result: SENP6 inh, SENP7 inh, SENP8 block-2, Apaf-1 inh)
CCCC(=O)N1c2ccccc2C(=C2SC(C(=O)OC)=C(C(=O)OC)S2)C(=S)C1(C)C	SENP8 block-1 67
O=[N+]([O-])c1ccc(Cl)c(NC2=NCCCCC2)c1	none
CSc1nc(=O)[nH]nc1Sc1ccccc1	none (no result: SENP6 inh, SENP7 inh, SENP8 block-2, Apaf-1 inh)
